# Results pooled from the literature.
# Compare with care: the assays were run in different laboratories.
Compound,system,conditions,Cmax
CC(C)(O)c1cn(-c2ccc(-c3cc(F)c(CO)c(S(C)(=O)=O)c3)cc2)c(C(C)(C)c2cccc(F)c2Cl)n1,"male C57BL/6 mouse, serum","oral, 10 mg/kg",1900 nM
CN1CCN(C(=O)c2cc3c(Nc4ccc(OC(F)(F)F)cc4)ncnc3s2)CC1,"male BALB/c mouse, plasma","oral, 20 mg/kg",1090 ng/mL
Cc1c(C(=O)NN2CCCCC2)nc(-c2ccc(Cl)cc2Cl)n1-c1ccc(OS(=O)(=O)CCC(F)(F)F)cc1,"mouse, plasma","oral, 20 µmol/kg, single dose",1200 nM
CNCCN(C)c1cc(C#N)cc(CCc2cc(C)cc(N)n2)c1,"male BALB/c mouse, plasma","oral, 10 mg/kg",50.8 ng/mL
COc1nc(-c2cc(C)c(N[C@@H](C)c3c(F)cc(F)cc3F)nn2)ccc1-n1cnc(C)c1,"male CD-1 mouse, plasma","oral, 5 mg/kg, single dose",1010 ng/mL
COc1ccc2nccc(N3CCc4c(cc(Cn5ccnc5)cc4-c4cn(C)nc4C(F)(F)F)C3=O)c2c1,"male CD-1 mouse, plasma","oral, 10 mg/kg",1150 ng/mL
CC[C@H](C)[C@@H]1NC(=O)[C@@](C)(NC(=O)[C@H](CCCNC(=N)N)NC(=O)[C@H](CC(C)C)NC(=O)[C@@H](NC(=O)[C@H](CCC(N)=O)NC(=O)[C@H](CC(C)C)NC(C)=O)[C@@H](C)O)CCCC=CCCC[C@@](C)(C(=O)N[C@@H](CC(C)C)C(=O)N[C@@H](Cc2ccc3ccccc3c2)C(N)=O)NC(=O)[C@H](CCCNC(=N)N)NC(=O)[C@H](CCC(N)=O)NC1=O,"male BALB/c mouse, plasma","intravenous, 15 mg/kg",102000 nM
CNC(=O)[C@H](Cc1c[nH]cn1)NC(=O)CN(CCCc1ccccc1)CC(=O)OC,"male C57BL/6 mouse, plasma","intraperitoneal, 30 mg/kg",3800 ng/mL
CC(C)(C)c1ccc(O)c(CN(Cc2cc(C(C)(C)C)ccc2O)C2CCC(NC(N)=O)CC2)c1 (stereo not drawn),"male C57BL/6 mouse, plasma","intraperitoneal, 10 mg/kg, single dose",2240 ng/mL
CNC(=O)c1cc(Oc2ccc(NC(=O)Nc3ccc(Cl)c(C(F)(F)F)c3)c(F)c2)cc[n+]1[O-],"mouse, plasma","oral, 10 mg/kg, single dose",360 ng/mL
Cc1nc(-c2cnc(NC(C)C)n(C)c2=O)ccc1Oc1ccnc(-c2cnn(C)c2)c1,"female mouse, plasma","oral, 3.75 mg/kg, single dose",2780 ng/mL
CC(C)Oc1c(NC(=O)c2ccc(NC(=O)[C@H](CC(N)=O)NC(=O)c3ccc(NC(=O)c4ccc(C#N)cc4)cc3)cc2)ccc(C(=O)Nc2ccc(C(=O)O)cc2)c1O,"male CD-1 mouse, plasma","subcutaneous, 5 mg/kg, single dose",129 ng/mL
COc1ccc([C@@]23Oc4cc(OC)cc(OC)c4[C@]2(O)[C@H](O)[C@H](C(=O)N(C)C)[C@H]3c2ccccc2)cc1,"mouse, plasma","oral, 5 mg/kg",~800 nM
COc1cc(C(=O)N2CCC(N3CCN(C)CC3)CC2)ccc1Nc1ncc2c(n1)N(C)c1ccccc1C(=O)N2C,"mouse, plasma","oral, 10 mg/kg",1620 ng/mL
CCOc1ccc(Cc2cc([C@@H]3O[C@H](CO)[C@@H](O)[C@H](O)[C@H]3O)ccc2Cl)cc1,"male C57BL/6 mouse, plasma","intravenous, 1 mg/kg",1170 ng/mL
Cc1ccc2cncc(N3CCc4c(cc(Cn5ccnc5)cc4-c4cn(C)nc4C(F)(F)F)C3=O)c2c1,"male CD-1 mouse, plasma","oral, 10 mg/kg",2680 ng/mL
CN1C(=O)c2ccccc2[S@+]([O-])c2ccc(C(=O)NCCc3cccs3)cc21,"male C57BL/6 mouse, plasma","intraperitoneal, 30 mg/kg, single dose",8280 ng/mL
CN1CCN(C(=O)CN[C@@H]2C[C@H]2c2ccc(OCc3ccccc3)cc2)CC1,"mouse, plasma","intraperitoneal, 10 mg/kg",542 ng/mL
